Here are results for 37 variants from the RNAGym collection of RNA variant scans (doi:10.1126/science.aae0568).

Variants at the floor of the assay were thinned out.

B1: tRNA (parent)
chain: GUUCCGUUGGCGUAAUGGUAACGCGUCUCCCUCCUAAGGAGAAGACUGCGGGUUCGAGUCCCGUACGGAACG

The variants in this series derive from B1. Nature of the series: yeast fitness relative to wild type (ratio to wild type); higher = fitter; tRNA-Arg(CCU), competitive growth, 37 C, YPD. An outline of the steps: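 Genotype frequency changes were the basis for Darwinian fitness relative to wild type. The frequencies came from 100-nucleotide paired-end sequencing of gene amplicons from the start population and each end population of pooled yeast strains with tRNA-Arg(CCU) gene variants at the native locus. Competition ran in YPD at 37°C for 24 hours in six replicates, genotypes needed ≥ 100 starting reads, and estimates < 0.5 were set to 0.5.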
With GUUCCGAUGGCGUAAUGGUAACGCGUCUCCCUCCUAAGGAGAAGAGUGCGGGUUCGAGUCCCGUCCGGAACG [U7A C46G A65C], the yeast fitness stood at 0.848. GCUCCGUUGGCGUAAUGGUAACGCGUCUCCCUCCUAAGGAGACGCCUGCGCGUUCGAGUCCCGUACGGAACG [U2C A43C A45C G51C]: the yeast fitness is at most 0.5.

As to GUUCCGUUGGCGUACUGGUAACGCGUCUCCCUCCCAUGGAGAAGACUGCGGGUUCGAGUCCCGUAUGGAACG [A15C U35C A37U C66U], the yeast fitness was at most 0.5. The same measure for GUUCCGUUGGCGUCAUGGUAACGCGUCUCCCUCCUAAGGAGAAGACUGCGGGUUCGAGUACCGUUCGGAACG [A14C C60A A65U]: at most 0.5; for GUUCCGUUGGCGUAAUGGUAACGCGUCUCCCUCCUAAGGAGACGACUGCGGGUUCGCGUCCCGUACGGAUCG [A43C A57C A70U]: 0.53. The same measure for GUUCUGUUGGCGUAAUGGUAACGCGUCUCCCUCCUAAGGAGAAGACUGCGGGUUCGAGUGCCGUACGGAACG [C5U C60G]: 0.627. The same measure for GUUCCGUUGGCGUAAUGGUAACGCGUCUCCCUCCUAAGGAGAAGACUGCAGGUUCGAGUGCCGGACGGAACG [G50A C60G U64G]: 0.521; for GUUUCGUUGGCGUAAUGGUAACGCAUCUCCCUCCUAAGGAGAAGACUGCGGGUUCGAGUCCCGUACGGAACG [C4U G25A]: 0.895; for GUUCCGUUGGUGGAAUGGUUACGCGUCUCCCUCCUAAGGAGAAGACUGCGGGGUCGAGUCCCGUACGGAACG [C11U U13G A20U U53G]: at most 0.5. GUUCCGUUGGCGUAAGGGUAACGCGUCUCCGUCCUAAGGAGAAGACUGCGGGUUCGAGUCCCGUCCGGAACG [U16G C31G A65C]: the yeast fitness is at most 0.5.

For the variant GUUCCGUUGGGGUAAUGGUAACGCAUCUCUCUCCUACGGAGAAGAUUGCGGGUUCGAGUCCCGUACGGAACG [C11G G25A C30U A37C C46U], the yeast fitness came to 0.568. The same measure for GUUCCGUUGGCGUAAUGGUAACGCGUCUCCCUCCUAUGGAGAAGACUGAGGAUUUAAGUCCCGUACGGAACG [A37U C49A G52A C55U G56A]: 0.529. The same measure for GUUCCGUUGGCGUAAUGGUAACGCGACUCCCUCCUAAGGAGAAGACUGCGGGUUCGAGUCCCGUACGGUACG [U26A A69U]: 1.03; for GUUCCGUUGCCGUAAUGGUAACGCGUCUACUUCCUAAGGAGAAGACUGCGGGUUCGAGUCCCGUACGCAACG [G10C C29A C31U G68C]: at most 0.5; for GUUCCGUUGGCGUAAUGGUAACGCGUCUCCCUCCUAAGGAGAAAACUGCGGGUUCGAGUCCCAUACCGAACG [G44A G63A G67C]: at most 0.5. The value for GUUCCGUUGGCGUAAUGGUAAUGCGUCUCCCUCCUAAGGAGAAGACUGCGGGUUCGAGACCCGUACGGAACG [C22U U59A] was 0.705; that for GUUCCGUUGGCGUAAUGGUAACGCGUCUCUCUCCUAAGGAGAAGACUGCGGGUUCGAGUCCCGUACGAAACG [C30U G68A] was 0.744; that for GUUCCGUUGGCGUAAUGGUAACGCGUCUCCCUACUAAGGAGAAGACUGCGGGUUCGAGUCCCGUACGGGACG [C33A A69G] was 0.655. In the case of GUUCCGUUGGCGUAAUGGUAGCGCGUCUCCCUCCUAAGGAGACGACUGCGGGUUCGAGUCCCGUACGGAUCG [A21G A43C A70U], the yeast fitness is 0.712. With GUUCCGUUGGCGUAAUGGUAACGCGUGUCCCUCCUAAGGUGAAGACUGCGGGUUUGAGUCCCGUACGGAACG [C27G A40U C55U], the yeast fitness was at most 0.5.

Regarding GUUCCGUUGGCGUAAUGGUCACGCGUCUCCCUCCUGAGGAGAAGACUGCGGGUUUGAGUCCCGUACGGAACG [A20C A36G C55U], the yeast fitness was 0.556. The value for GUUCCGUUGGCGUAAUGGUAACGCGUCUCCCUCGUAAGGAGAUGACUGCGGGUUCGAGUCCCGUACGGAACG [C34G A43U] was 0.625; that for GUUCCGUUGGCGUAAUGGUAGCGUGUCUCCCUCCUUAGGAGAAGACUGCGGGUUCGAGUCCCGUAUGGUACG [A21G C24U A36U C66U A69U] was at most 0.5; that for GUUCCGUUGGCGUAAUGGUAUCGCAUCUCCCUCCUAAGGAGAAGACUGCAGGUUCGAGUCCCGUACGUAACG [A21U G25A G50A G68U] was at most 0.5. On to GUUCUGUUGGCGUAAUGGUAACGCGUCUCCCUCCUAAGGAGAAGAUUGCGGGUUGGAGUCCCGAACGGAACG [C5U C46U C55G U64A], for which the yeast fitness was 0.638. Regarding GUUCCGUUGGCGUAUUGGUAACGCGUCUCCCUCCUAAGGAGAAGAUUGCGGGUUCGAGUCCCGUUCGCAACG [A15U C46U A65U G68C], the yeast fitness was at most 0.5. On to GUUCUGUUGGCGUAAUGGUAACGCGUCUCCCUCCUAAGGAGAAGACUGCGGGUUCGCCGCCCGUAUGGAACG [C5U A57C G58C U59G C66U], for which the yeast fitness was at most 0.5. The same measure for GUUCCGUUGGGGUAAAGGUAACGCGUCUUCCUCCUAAGGAGAAGACUGCGGGUUCGAGUCCCGUAAGGAACG [C11G U16A C29U C66A]: at most 0.5. The same measure for GUUCCGUUGGCGUAAUGGUAACGAGUCUCCUUCCUAAAGAGAAGACUGCGGGUUCGACUCCCGUACGGAACG [C24A C31U G38A G58C]: at most 0.5; for GUUCCGUUGGCGUAAUGGUAACUCGUCUCCCUCCUAAGGAGAAGACUGCGGGUUCGAGUCCCAUACGGAACG [G23U G63A]: 0.609. Turning to GUUCCGUUGACGUAAUGGUAACGGGUCUCCCUCCUAAGGAGAAGACUGCGGGUUCGAGUCCCGUACGGAACG [G10A C24G], the yeast fitness stood at 0.517. The value for GUUGCGUUGGGGUAAUGGUAACGCGUCUCCUUCCUAAGGACAAGACUGCGGGUGCGAGUCCCGUACGGAACG [C4G C11G C31U G41C U54G] was 0.707. The same measure for GUUGCGUCGGCGUAAUGGUAACGCGUCUCCCUCCUAAGGAGAAGACUGAGGGUUCGAGUCCCGUACGGAACG [C4G U8C C49A]: at most 0.5; for GUUCCGUUGGCGUAAUGGUAACACGUCUCACUCCUAAGGAGAAGACUGCGGGUUCGAGUCCCGUACGGAACG [G23A C30A]: 0.792; for GUUCCGUUGGCGUAAUGGUAACGCGUCUCCGCCCUAAGCAGAAGACUGCGGGUUCGAGUCCCGUACGGAACG [C31G U32C G39C]: 0.507.

Consider GGUCCGUUGGCGUAAUGGUUACGCGUCUCCCUCCUAAGGAGAUGACUGCGGGUUCGAGUCCCGUACGGAACG [U2G A20U A43U], for which the yeast fitness was 0.594. In the case of GUUUCGUUGGCGUAAUGGUAACGCGUCUACGUCCUAAGGAGCAGUCUGCGCGUUCGAGUCCCGUACGGAACG [C4U C29A C31G A42C A45U G51C], the yeast fitness was at most 0.5.
